From publication PMC2864154 (Biochemical pharmacology, 2010)
Read-outs that look alike come from different tables or passages of the source. Values belong to the compound of their own block, whether it stands above or below them.

Experiments:
P2Y4 = conditions: read-out: EC50 PLC activation; P2Y4, transfected astrocytoma cells; cited from earlier work
MIN6 cells [1] = assay: Inositol phosphate; type: cell-based, mouse; conditions: read-out: EC50 accumulation of intracellular IP3; 30 min at 37°C, 20 mM lithium chloride, n=3
How it was run: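 MIN6 cells were grown to 80% confluence with myo-[3H]-inositol (2 μCi/ml) for 48 h. They were then exposed to P2Y ligand or buffer with 20 mM LiCl for 30 min at 37°C. The reaction was stopped with cold 20 mM formic acid, and supernatants were neutralized with NH4OH. Samples went through AG1-X8 anion exchange, with total IP3 eluted by 1 M ammonium formate/0.1 M formic acid and counted by scintillation; n=3.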

P2Y6 = conditions: read-out: EC50 PLC activation; P2Y6, transfected astrocytoma cells; cited from earlier work
MIN6 cells [2] = assay: TNF-α induced apoptosis, HO342/PI nuclei staining, fluorescence microscopy; type: cell-based, mouse; conditions: TNF-α 50 ng/ml; for nuclei/cells double stained with HO342 and PI: agonist 10 μM where present
How it was run: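 MIN6 cells were grown 48 h on coverslips, then moved to DMEM with 5% FBS. Cells were pretreated 30 min with 10 μM agonist, which stayed present, then given TNF-α 50 ng/ml (16 h per methods; legend gives staining after 24 h); PBS alone was the negative control. Staining used PI 10 μg/ml plus HO342 20 μg/ml for 10 min, viewed by fluorescence microscopy at 365 nm excitation. Condensed or fragmented blue, pink or red nuclei were scored apoptotic.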

MIN6 cells [3] = assay: TNF-α induced apoptosis, PI flow cytometry; type: cell-based, mouse; conditions: TNF-α 50 ng/ml, 24 h; for cell death (sub-G1 peak): agonist pretreatment where present
How it was run: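 Cells were grown in 6-well plates, pretreated with agonist (10 μM, 30 min, kept present), and exposed to TNF-α 50 ng/ml. At 24 h after induction, cells were trypsinized, stained with PI (10 μg/ml) for 30 min, and analyzed by flow cytometry. Cell death was scored as the percentage of cells with sub-G1 DNA content.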

MIN6 cells [4] = assay: Insulin secretion assay; type: cell-based, mouse; conditions: for EC50: read-out: EC50 insulin secretion, 1 h, n=3
How it was run: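 Cells were seeded at 40,000/well and cultured 48 h in DMEM at 37°C, then preincubated 1 h in KRBB with 3.3 mM glucose and 0.3% albumin. Secretion was stimulated 1 h at 37°C in KRBB with 16.7 mM glucose (or a glucose series) ± agonist, with or without P2Y1/P2Y13 antagonists (30 μM) or a P2Y6 antagonist (10 μM). Insulin was measured by ELISA against a mouse insulin standard; n=3.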

P2Y2 = conditions: read-out: EC50 PLC activation; P2Y2, transfected astrocytoma cells; cited from earlier work
P2Y1 receptor = P2Y1 receptor (Mus musculus, UniProt P49650); assay: Competition binding against [125I]MRS2500 in MIN6 cell membranes
mouse P2Y1 receptor = mouse P2Y1 receptor (Mus musculus, UniProt P49650); assay: Saturation binding of [125I]MRS2500 in MIN6 cell membranes; conditions: n=3
How it was run: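 Membranes came from MIN6 cells at 80% confluence: homogenized, cleared at 100 × g for 5 min, Polytron-homogenized in 50 mM Tris-HCl pH 7.4, and pelleted at 20,000 × g for 20 min at 4°C. They were incubated with 0.2–7.2 nM [125I]MRS2500 in 50 mM Tris, MgCl2, pH 7.4, for 60 min at 4°C. Nonspecific binding used 10 μM unlabelled ligand. Bound ligand was collected on GF/B filters; Bmax was expressed per mg protein (BCA) and KD from saturation/Scatchard analysis; n=3.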

[5] = against [125I]MRS2500, MIN6 cell membranes, mean ± s.e.m. of three experiments

Sequence of P2Y1 receptor (P49650 whole entry): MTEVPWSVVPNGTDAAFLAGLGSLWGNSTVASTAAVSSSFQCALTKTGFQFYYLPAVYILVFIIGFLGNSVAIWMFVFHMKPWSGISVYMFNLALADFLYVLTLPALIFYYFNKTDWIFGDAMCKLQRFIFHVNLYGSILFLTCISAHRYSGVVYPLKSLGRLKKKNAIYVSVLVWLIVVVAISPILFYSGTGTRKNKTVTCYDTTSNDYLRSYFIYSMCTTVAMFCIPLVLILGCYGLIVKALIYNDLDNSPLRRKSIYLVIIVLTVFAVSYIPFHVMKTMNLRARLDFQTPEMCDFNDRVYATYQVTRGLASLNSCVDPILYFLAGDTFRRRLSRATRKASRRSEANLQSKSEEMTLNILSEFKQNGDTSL
Sequence of mouse P2Y1 receptor (P49650 whole entry): as above

Compound: O=c1ccn([C@@H]2O[C@H](COP(=O)(O)OP(=O)(O)OP(=O)(O)OC[C@@H]3O[C@@H](n4ccc(=O)[nH]c4=O)C(O)[C@@H]3O)[C@H](O)C2O)c(=O)[nH]1 (stereo partly drawn) [Up3U, P^1,P^4-di(uridine 5′-)triphosphate]
EC50 (P2Y4): 0.87 ± 0.11 µM | EC50 (MIN6 cells [1]): 0.029 ± 0.0073 µM | EC50 (P2Y6): 0.27 ± 0.07 µM | cells homogeneously stained only with HO342 (MIN6 cells [2]; agonist 10 μM): more than 80% | cytoprotection against TNF-α induced apoptosis (microscopy) (MIN6 cells [2]; agonist 10 μM pretreatment): significant cytoprotection | nuclei/cells double stained with HO342 and PI (MIN6 cells [2]): ~ 10% | reduction of cell death compared to TNF-α alone (MIN6 cells [3]; agonist pretreatment): significant reduction in cell death | cell death (sub-G1 peak) (MIN6 cells [3]): 25% | effect on insulin secretion at low glucose (MIN6 cells [4]; 3.3 mM glucose, data not shown): did not show any significant effect | increase in insulin secretion compared with glucose alone (MIN6 cells [4]; agonist 10 μM, 35 mM glucose): 2 fold | EC50 (MIN6 cells [4]; 16.7 mM glucose): 0.0307 ± 0.0127 µM | EC50 (P2Y2): 1.31 ± 0.21 µM

Ki (P2Y1 receptor): 0.0498 ± 0.00023 µM
Compound: CNc1ncnc2c1ncn2[C@H]1C[C@H](OP(=O)(O)O)[C@@H](COP(=O)(O)O)O1 [MRS2179, N^6-methyl-2′-deoxyadenosine-3′,5′-bisphosphate]

Compound: TNF-α
nuclei/cells double stained with HO342 and PI (MIN6 cells [2]): 30-40% | cell death (sub-G1 peak) (MIN6 cells [3]): 54%

Bmax (mouse P2Y1 receptor): 307±22 fmol receptor per mg protein | Kd (mouse P2Y1 receptor; saturation binding, 60 min at 4° C): 0.00474 ± 0.00047 µM
Compound: CNc1nc(I)nc2c1ncn2[C@H]1C[C@H](OP(=O)(O)O)[C@]2(COP(=O)(O)O)C[C@H]12 [[^125I]MRS2500]

Ki (P2Y1 receptor; [5]): 0.335 ± 0.0039 µM
Compound: Nc1ncnc2c1ncn2[C@@H]1O[C@H](COP(=O)(O)OP(=O)(O)O)[C@@H](O)[C@H]1O [ADP]
effect on insulin release (MIN6 cells [4]; agonist 10 μM, 16.7 mM glucose): stimulated insulin release | concentration at which insulin secretion was maximal (MIN6 cells [4]; concentration response studies, 16.7 mM glucose): 10 µM

Ki (P2Y1 receptor; [5]): 0.00292 ± 0.00021 µM
Compound: CNc1nc(I)nc2c1ncn2[C@H]1C[C@H](OP(=O)(O)O)[C@]2(COP(=O)(O)O)C[C@H]12 [MRS2500, 2-iodo-N^6-methyl-(N)-methanocarba-2′-deoxyadenosine-3′,5′-bisphosphate]

Compound: S=C=Nc1cccc(NC(=S)NCCCCNC(=S)Nc2cccc(N=C=S)c2)c1 [MRS2578]
effect of antagonist on insulin secretion induced by Up3U (MIN6 cells [4]; antagonist 10 μM, Up3U 10 μM): significantly blocked

Ki (P2Y1 receptor; [5]): 0.00686 ± 0.00012 µM
Compound: CNc1nc(Cl)nc2c1ncn2[C@H]1C[C@H](OP(=O)(O)O)[C@]2(COP(=O)(O)O)C[C@H]12 [MRS2279, 2-chloro-N^6-methyl-(N)-methanocarba-2′-deoxyadenosine-3′,5′-bisphosphate]

EC50 (MIN6 cells [4]; 16.7 mM glucose): 0.0258 ± 0.0056 µM
Compound: CSc1nc(N)c2ncn(C3CC(O)C4(COP(=O)(O)OP(=O)(O)O)CC34)c2n1 (stereo not drawn) [MRS2365, (N)-methanocarba-2′-deoxy-2-methylthio-adenosine-5′-diphosphate]
